In PubChem BioAssay:
Records with an inconclusive call do not appear.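 How the source made its calls, unless noted: active means inhibition over a set limit, the all-compound mean plus 3 SD, in both replicate runs; inconclusive means over that limit in just one replicate run; inactive means at or under that limit in both runs.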

Assays:
[1] = OD615 S. cerevisiae growth inhibition, permissive medium, pilot counter-assay, permissive growth control for S. cerevisiae lifespan shortening project (AID 705;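 active means growth inhibition above 25% in both replicates, a cutoff set 3 SD above the mean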); details: OD615, 24 h, at 10 µM, stronger effect = higher value
In short: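 assay system = Saccharomyces cerevisiae strain carrying genetically modified DeaD replicative-lifespan system | medium = SC raffinose/galactose permissive medium | dosing = 10 µM single dose, 0.25% DMSO | schedule = 24 h compound exposure at 30 °C after 4 h pre-growth | measured by = OD at 615 nm | read-out basis = growth inhibition from lowered OD615 after 24 h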

[2] = Restrictive medium S. cerevisiae growth inhibition, OD615, pilot screen of yeast lifespan reduction project, restrictive growth control (AID 706;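 active means growth inhibition above a set limit, 3 SD over mean compound inhibition, in both replicates, cut at about 43% in these data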;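 further: modified DeaD lifespan yeast strain shifted to restrictive glucose medium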); details: OD615, 48 h, at 10 µM, stronger effect = higher value
In short: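 Buffer or medium: CSMM-D glucose medium. Material: genetically modified Saccharomyces cerevisiae, DeaD replicative lifespan assay strain. Times: 48 h compound exposure at 30 °C. Measured by: optical density at 615 nm.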

[3] = viability gain of MRP-1-high H69AR cells under doxorubicin, pilot screen, MRP-1 activator project, CellTiter-Glo, duplicate (AID 807;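 active means viability increase at or above a cutoff of the median across tested compounds plus 3 SD, cut at about 8.5% in these data, passing the limit was not always enough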;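 further: compound pretreatment 18-22 h then 72 h combined with doxorubicin; 0% = doxorubicin alone and 100% = vehicle without doxorubicin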); details: H69AR viability with doxorubicin, CellTiter-Glo luminescence; at 10 µM; stronger effect = higher value
[4] = growth suppression of beta-catenin knockout HCT116, pilot screen, human colon tumor cells (AID 823;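 active means cell viability at or below a set limit in both duplicate runs, the limit being the all-compound median minus 4 SD, cut at about 23% in these data, passing the limit was not always enough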;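 further: 0% = wells killed by 20 µM Hyamine and 100% = untreated DMSO cell wells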); details: CellTiter-Glo, 60 h, at 10 µM, stronger effect = lower value
[5] = growth suppression of PTEN-deleted HCT116, pilot screen, cell-based, HCT116 clonal line, CellTiter-Glo (AID 824;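 active means viability at or below 27.92% in each of two runs, the all-compound median minus 4 SD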;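 further: 0% = 20 µM Hyamine control and 100% = vehicle cell control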); details: 60 h, at 10 µM, stronger effect = lower value
[6] = inhibitors of the yeast RAM network, pilot screen, dse1pr::URA3 reporter, 5-FOA selection (AID 869);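 further: 0% = DMSO wells with no growth and 100% = 10 µM 1-NA-PP1 with full growth; RAM network block rescues cells from 5-FOA so hits raise OD615 growth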; details: S. cerevisiae dse1pr::URA3 5-FOA growth, OD615, 2 d; at 10 µM; stronger effect = higher value; strain carries analog-sensitive mutant Cbk1 kinase
[7] = RAM signaling pathway blockade in yeast – S. cerevisiae, Pdr1DBD-CYC8 efflux-inhibited sensitized strain, primary screen (AID 1298;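 active means RAM network inhibition above 8.4% in each of two replicates, 3 SD over the compound average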;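 further: 0% = DMSO untreated cells without growth and 100% = 10 µM 1-NA-PP1 full growth; higher means more yeast growth rescued from 5-FOA killing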); details: S. cerevisiae cbk1-as DSE1-URA3 strain, 5-FOA growth OD615, 2 d; at 50 µM; stronger effect = higher value

O=C1c2ccccc2C(O)N1c1ccc(Cl)cc1 (centres undefined)
inactive: growth inhibition [1] -8.19% | growth inhibition [2] -7.83% | viability increase [3] -0.07% | viability [4] 93.4% | viability [5] 95.5% | inhibition [6] 0.58% | RAM network inhibition [7] 1.49%

CCC(=O)Nc1ccc(S(=O)(=O)N2CCc3ccccc3C2)cc1
inactive: growth inhibition [1] -7.58% | growth inhibition [2] -3.42% | viability increase [3] -3.43% | viability [4] 89.1% | viability [5] 90.1% | inhibition [6] 0.395% | RAM network inhibition [7] 10%

COc1cccc(-c2cc(C(=O)N3CCN(c4ncccn4)CC3)c3ccccc3n2)c1
inactive: growth inhibition [1] 0.09% | growth inhibition [2] -2.04% | viability increase [3] -6.25% | viability [4] 62% | viability [5] 64% | inhibition [6] 1.14% | RAM network inhibition [7] -0.21%

CCn1cc(SCC(N)=O)c2ccccc21
inactive: growth inhibition [1] -13.8% | growth inhibition [2] -17.4% | viability increase [3] 0.17% | viability [4] 99.1% | viability [5] 92.3% | inhibition [6] 1.14% | RAM network inhibition [7] 8.71%

O=C(NCc1cccnc1)c1ccc(CS(=O)(=O)c2ccc(Br)cc2)o1
inactive: growth inhibition [1] -8.28% | growth inhibition [2] -13.7% | viability increase [3] -1.28% | viability [4] 95.3% | viability [5] 92.8% | inhibition [6] 0.655% | RAM network inhibition [7] 3.41%

CCn1cc(C(=O)N2CC(C)CC(C)C2)c(=O)c2cc(S(=O)(=O)N(C)C)ccc21 (centres undefined)
inactive: growth inhibition [1] 4.35% | growth inhibition [2] 6.52% | viability increase [3] -0.18% | viability [4] 103% | viability [5] 101% | inhibition [6] -0.3% | RAM network inhibition [7] 2.78%

COc1ccc(C(=O)Nc2c(F)c(F)c(F)c(F)c2F)c(OC)c1
inactive: growth inhibition [1] -11% | growth inhibition [2] 3.84% | viability increase [3] -1.15% | viability [4] 100% | viability [5] 102% | inhibition [6] 2.96% | RAM network inhibition [7] 2.45%

Cc1ccc(OS(=O)Nc2cccc3nccnc23)cc1 (centres undefined)
inactive: growth inhibition [1] 1.61% | growth inhibition [2] 13.2% | viability increase [3] -4.19% | viability [4] 56.8% | viability [5] 55% | inhibition [6] 1.72% | RAM network inhibition [7] 2.2%

COc1ccc(C2C(C(=O)Nc3cc(C)on3)c3ccccc3C(=O)N2C)cc1 (centres undefined)
inactive: growth inhibition [1] 2.9% | growth inhibition [2] -2.79% | viability increase [3] -1.73% | viability [4] 101% | viability [5] 101% | inhibition [6] 1.46% | RAM network inhibition [7] 0.37%

CCOC(=O)c1cc2c(=O)n3ccccc3nc2n(C(C)C)c1=NC(=O)c1ccncc1
inactive: growth inhibition [1] 6.47% | growth inhibition [2] 4.03% | viability increase [3] -1.27% | viability [4] 98.3% | viability [5] 94.7% | inhibition [6] -0.45% | RAM network inhibition [7] -0.58%

COC(=O)C1=C(C)n2cnnc2NC1c1ccc(Cl)cc1 (centres undefined)
inactive: growth inhibition [1] 0.905% | growth inhibition [2] -4.44% | viability increase [3] 0.28% | viability [4] 104% | viability [5] 97.2% | inhibition [6] 1.27% | RAM network inhibition [7] -0.92%

CCC(C)NC(=O)C1CCC(=O)N(c2ccc3c(c2)OCO3)C1c1ccc(OC)cc1 (centres undefined)
inactive: growth inhibition [1] 0.49% | growth inhibition [2] -0.06% | viability increase [3] -1.78% | viability [4] 103% | viability [5] 100% | inhibition [6] 1.02% | RAM network inhibition [7] 4.2%

CCCc1nnc(NC(=O)CC(=O)OCC)s1
inactive: growth inhibition [1] 6.47% | growth inhibition [2] -8.03% | viability increase [3] -1.07% | viability [4] 97% | viability [5] 93.1% | inhibition [6] 0.96% | RAM network inhibition [7] -0.11%

CCN(CC)CCN=C1CCCc2ccccc2N1
inactive: growth inhibition [1] -1.96% | growth inhibition [2] 5.53% | viability increase [3] -2.11% | viability [4] 86.9% | viability [5] 87% | inhibition [6] 2.3% | RAM network inhibition [7] 0.67%

CCC(=O)N=c1sc2c(OC)ccc(OC)c2n1C
inactive: growth inhibition [1] -7.02% | growth inhibition [2] -7.99% | viability increase [3] -4.85% | viability [4] 92.4% | viability [5] 91.2% | inhibition [6] 1.68% | RAM network inhibition [7] 2.04%

COCc1cc(=O)n2c(-c3ccc(C)cc3)n[nH]c2n1
inactive: growth inhibition [1] -9.25% | growth inhibition [2] 6.96% | viability increase [3] -0.72% | viability [4] 95.8% | viability [5] 92.1% | inhibition [6] 2.2% | RAM network inhibition [7] 1.28%

CCCCCCN=CC1=C(O)C(C(=O)OC)C(C)(C)CC1=O (centres undefined)
inactive: growth inhibition [1] -10.1% | growth inhibition [2] -3.98% | viability increase [3] 1.15% | viability [4] 95.1% | viability [5] 95.3% | inhibition [6] 0.93% | RAM network inhibition [7] 0.11%

CCC(=O)N1CCc2cc(Br)cc(S(=O)(=O)NCCN3CCOCC3)c21
inactive: growth inhibition [1] -4.99% | growth inhibition [2] -8.08% | viability increase [3] 0.03% | viability [4] 101% | viability [5] 98.4% | inhibition [6] 1.71% | RAM network inhibition [7] 1.49%

COc1ccc(C(=O)NCC(c2cccnc2)N2CCN(c3ccccc3)CC2)cc1OC (centres undefined)
inactive: growth inhibition [1] -5.73% | growth inhibition [2] 0.095% | viability increase [3] -2.1% | viability [4] 97.6% | viability [5] 93.1% | inhibition [6] 1.5% | RAM network inhibition [7] 2.74%

COCCNC(=O)COc1ccccc1Cl
inactive: growth inhibition [1] -8.43% | growth inhibition [2] 0.04% | viability increase [3] -1.02% | viability [4] 95.4% | viability [5] 93.8% | inhibition [6] 0.815% | RAM network inhibition [7] 1.81%

CC1=C(C(=O)N(C)C)C(c2cccc(Cl)c2)NC(=O)N1 (centres undefined)
inactive: growth inhibition [1] -2.44% | growth inhibition [2] -14.6% | viability increase [3] 0.18% | viability [4] 99.1% | viability [5] 94.9% | inhibition [6] 2.12% | RAM network inhibition [7] 2.17%

Cc1cccc(NCc2nc(-c3ccccc3)no2)c1
inactive: growth inhibition [1] -2.16% | growth inhibition [2] 9.07% | viability increase [3] 2.88% | viability [4] 107% | viability [5] 106% | inhibition [6] 2.41% | RAM network inhibition [7] 3.44%

CCCN1C(=O)c2cc(C(=O)NC3CCCC3)ccc2C1O (centres undefined)
inactive: growth inhibition [1] -10.3% | growth inhibition [2] -1.61% | viability increase [3] -2.46% | viability [4] 103% | viability [5] 95.5% | inhibition [6] 0.125% | RAM network inhibition [7] 9.43%

Cn1nnnc1P(=O)(c1ccccc1)c1ccccc1
inactive: growth inhibition [1] 0.165% | growth inhibition [2] 0.5% | viability increase [3] 0.85% | viability [4] 103% | viability [5] 102% | inhibition [6] 0.995% | RAM network inhibition [7] 1.32%

COCCN1Cc2cccc(C(=O)NCc3cccnc3)c2C1=O
inactive: growth inhibition [1] 3.25% | growth inhibition [2] 10.2% | viability increase [3] 0.03% | viability [4] 111% | viability [5] 101% | inhibition [6] 3.75% | RAM network inhibition [7] 0.51%

CC(=O)Nc1ccc(S(=O)(=O)NC2=NCN(CCOC(=O)c3ccccc3)CN2)cc1
inactive: growth inhibition [1] -3.64% | growth inhibition [2] 5.12% | viability increase [3] -1.37% | viability [4] 92.7% | viability [5] 93.6% | inhibition [6] 1.29% | RAM network inhibition [7] 1.02%

C=CCOC(=O)CCP(=O)(CCC(=O)OCC=C)c1ccccc1
inactive: growth inhibition [1] 5.05% | growth inhibition [2] 1.05% | viability increase [3] -1.13% | viability [4] 96.5% | viability [5] 98.8% | inhibition [6] -0.22% | RAM network inhibition [7] -1.29%

Cc1oc(-c2ccc(Cl)cc2)nc1CN1CCC(C(=O)NCCCN2CCCC2=O)CC1
inactive: growth inhibition [1] -13.4% | growth inhibition [2] -11.7% | viability increase [3] -2.67% | viability [4] 93.1% | viability [5] 89% | inhibition [6] 1.76% | RAM network inhibition [7] 4.34%

c1ccc(OCCSc2ncnc3nc[nH]c23)cc1
inactive: growth inhibition [1] 3.62% | growth inhibition [2] 15.4% | viability increase [3] -0.26% | viability [4] 93.3% | viability [5] 87.4% | inhibition [6] 1.73% | RAM network inhibition [7] 3.23%

COc1cccc(N2C(=O)C3CCCN3C2c2ccc(Cl)cc2)c1 (centres undefined)
inactive: growth inhibition [1] 3.31% | growth inhibition [2] 17.5% | viability increase [3] -2.51% | viability [4] 95.2% | viability [5] 87% | inhibition [6] 1.21% | RAM network inhibition [7] 2.53%

CCOC(=O)c1ccc(Nc2nnc(C(C)(C)C)c(=O)[nH]2)cc1
inactive: growth inhibition [1] -18.6% | growth inhibition [2] -21.9% | viability increase [3] -7.93% | viability [4] 49.6% | viability [5] 43.7% | inhibition [6] 0.35% | RAM network inhibition [7] 2.06%

CCC(C)NC(=O)c1c(-c2cc(Cl)c(OC)c(Cl)c2)noc1C (centres undefined)
inactive: growth inhibition [1] -15% | growth inhibition [2] -11.9% | viability increase [3] 0.42% | viability [4] 96.7% | viability [5] 93% | inhibition [6] 0.895% | RAM network inhibition [7] 5.69%

Cc1cc(C)n(C(CC(=O)N2CCc3ccccc3C2)C(=O)O)n1 (centres undefined)
inactive: growth inhibition [1] -3.07% | growth inhibition [2] -0.04% | viability increase [3] 0.01% | viability [4] 102% | viability [5] 95.5% | inhibition [6] 0% | RAM network inhibition [7] 5.81%

COc1ccc(C(C#N)(CCC#N)CCC#N)cc1OC
inactive: growth inhibition [1] -14.5% | growth inhibition [2] -4.89% | viability increase [3] -1.32% | viability [4] 99.7% | viability [5] 105% | inhibition [6] 1.13% | RAM network inhibition [7] 3.89%

CCCCn1c(C(C)NC(=O)CC)nc2ccccc21 (centres undefined)
inactive: growth inhibition [1] -12.9% | growth inhibition [2] -3.19% | viability increase [3] -3.16% | viability [4] 92.2% | viability [5] 92.7% | inhibition [6] 0.01% | RAM network inhibition [7] -0.63%

CCN1CCc2c(sc(NC(=O)c3ccc(S(=O)(=O)N4CCOCC4)cc3)c2C(N)=O)C1
inactive: growth inhibition [1] -2.02% | growth inhibition [2] -1.51% | viability increase [3] -2.7% | viability [4] 86.8% | viability [5] 87.2% | inhibition [6] 1.45% | RAM network inhibition [7] 0.16%

O=C(NCc1ccco1)Nc1ccc(Br)cc1
inactive: growth inhibition [1] 3.96% | growth inhibition [2] 5.27% | viability increase [3] -2.7% | viability [4] 95.7% | viability [5] 97.7% | inhibition [6] 1.09% | RAM network inhibition [7] 5.07%
